Bioassay records: PubChem, The Scripps Research Institute Molecular Screening Center
Rows were chosen to be rich in hits. Some 3.1% of all compounds tested hit in one or more screens of this group.
RBBP9 inhibitor: human RBBP9 inhibitors, primary screen, biochemical, fluorescence polarization, FP-Rh probe, HTS | Serine hydrolase RBBP9 (Homo sapiens), O75884 | 220,000 tested, 0.2% active | inhibition, % at 7.94 µM | recombinant RBBP9;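 active = inhibition above the campaign mean of all tested compounds plus 3 SD, cut at about 14% in these data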
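System: RBBP9 protein / Buffer or medium: Tris/NaCl buffer pH 8.0 with 0.1% Pluronic / Probe or stimulus: Serine-hydrolase probe FP-Rh, 375 nM pre-mixing / Dosing: 7.94 µM single dose, 0.794% DMSO / Times: enzyme-compound preincubation 30 min, then probe labeling 45 min, 25 °C / Technique: fluorescence polarization (mP), excitation 525 nm, emission 598 nm / Replication: singlicate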
MBD2 DNA inh: inhibitors of MBD2 binding to methylated DNA, primary screen, biochemical, TR-FRET, DNA-binding domain, human | AID 686964, 2013 | 370,000 tested, 0.31% active | MBD2 binding to methylated oligonucleotide | inhibition, % at 4.4 µM; in the data active = inhibition above about 13%
Target sequence (Q9UBB5 whole entry, looked up, the tested form may be a part): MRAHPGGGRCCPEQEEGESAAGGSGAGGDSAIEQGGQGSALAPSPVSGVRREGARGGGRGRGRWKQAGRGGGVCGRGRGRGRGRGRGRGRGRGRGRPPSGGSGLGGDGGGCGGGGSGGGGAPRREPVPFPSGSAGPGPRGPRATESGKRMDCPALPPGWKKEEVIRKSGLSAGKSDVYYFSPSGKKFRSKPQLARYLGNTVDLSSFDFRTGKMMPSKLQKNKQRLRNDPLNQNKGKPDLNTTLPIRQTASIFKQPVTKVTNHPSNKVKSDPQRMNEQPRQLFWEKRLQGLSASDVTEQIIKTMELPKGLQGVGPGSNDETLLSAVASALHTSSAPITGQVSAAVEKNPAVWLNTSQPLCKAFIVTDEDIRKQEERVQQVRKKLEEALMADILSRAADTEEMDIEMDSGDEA
UHRF1 binding: UHRF1 methylated DNA binding inhibitors, primary screen, counter-screen for MBD2 inhibitor project, biochemical, TR-FRET, human UHRF1, single concentration; 370,000 tested, 0.75% active; UHRF1 binding to methylated oligo; inhibition, % at 4.4 µM; E3 ubiquitin-protein ligase UHRF1 (Homo sapiens), Q96T88; in the data active = inhibition above about 21%;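 note: UHRF1 SRA domain binding a hemimethylated CpG hairpin DNA probe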
ABHD5 PLIN5 PPI: ABHD5-PLIN5 interaction inhibitors, primary screen, cell lysate, split luciferase complementation, luminescence; inhibition, % at 4 µM; Split G. princeps luciferase complementation, 4 h; AID 602281, 2012; Perilipin-5 (Homo sapiens) + 1-acylglycerol-3-phosphate O-acyltransferase ABHD5 (Homo …; 360,000 tested, 0.78% active;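 active = inhibition above the mean inhibition across every tested compound plus 3 SD, cut at about 22% in these data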
LEDGF integ inh: blockers of LEDGF/p75-dependent integrase strand transfer – biochemical, TR-FRET, high throughput, primary screen; HIV-1 integrase (with human LEDGF/p75); TR-FRET IN-LEDGF/p75 DNA integration, Eu/Cy5; inhibition, % at 3.7 µM; 370,000 tested, 0.64% active;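 active = inhibition above the screen-wide mean plus 3 SD, cut at about 13% in these data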;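 note: signal is the Cy5 over europium emission ratio at 671 and 618 nm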
PRMT1 inh: PRMT1 methyltransferase inhibitors, primary screen, biochemical, fluorescence polarization. Protein arginine N-methyltransferase 1 (Homo sapiens), Q99873. recombinant PRMT1, activity-based probe fluorescence polarization. inhibition, % at 2.79 µM. 370,000 tested, 1.3% active;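 active = inhibition above about 21% made by adding two undisclosed values, limit read from the data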
Large screens that a line does not name were inactive.

N=c1cc(C2(O)CCCCC2)n2c(nc3ccccc32)s1	PRMT1 inh 25
CN(CCOC(=O)c1cccs1)C1CN(Cc2cn(Cc3ccccc3Cl)nn2)S(=O)(=O)C1 (configuration not stated)	none (no result: RBBP9 inhibitor, ABHD5 PLIN5 PPI)
Cc1ccc2c(c1)C(CS(=O)(=O)NCC(C)C)NC2 (configuration not stated)	none (no result: RBBP9 inhibitor, ABHD5 PLIN5 PPI)
CN(C)CCCN(C(=O)c1ccc(S(=O)(=O)N2CCc3ccccc32)cc1)c1nc2ccc(F)cc2s1	PRMT1 inh 23 (no result: RBBP9 inhibitor)
Cc1ccc(S(=O)(=O)NCc2ccccn2)cc1C	UHRF1 binding 23 (no result: RBBP9 inhibitor)
CC(C)C[C@H](NC(=O)N1CCn2c1nc1ccccc12)C(=O)NCc1ccccc1	none (no result: RBBP9 inhibitor)
CCC[C@H]1[C@@H](NCc2cccs2)CC[C@@]23CCCN2C(=O)CCC[C@@H]13	none (no result: RBBP9 inhibitor, ABHD5 PLIN5 PPI)
O=C(NC1CCCC1)[C@@H]1CCCN1C(=O)[C@@H](NS(=O)(=O)c1ccc(F)cc1F)c1ccccc1	none (no result: RBBP9 inhibitor, ABHD5 PLIN5 PPI)
Cc1ccc(CNCCNCCO)s1	UHRF1 binding 22
CNC(C#Cc1ccccc1)c1ccccc1C(F)(F)F (configuration not stated)	none (no result: RBBP9 inhibitor, ABHD5 PLIN5 PPI)
CCN(CC)C(=O)[C@H]1C[C@@H]2[C@H](C[C@@H](c3ccccc3)[C@H]1C)N(c1ccc(F)cc1)C(=O)N2C/C=C(\C)CCC=C(C)C	none (no result: RBBP9 inhibitor, ABHD5 PLIN5 PPI)
CN(c1ccccc1)c1ccc(/C=C/[N+](=O)[O-])cc1	ABHD5 PLIN5 PPI 88
CCN(CC)CCCn1c(=S)[nH]c2ncccc2c1=O	UHRF1 binding 21
Cc1ccc(C(=O)O)cc1-c1ccc(/C=C2\SC(=O)N(CC(=O)Nc3ccccc3)C2=O)o1	UHRF1 binding 22
Cc1ccccc1CNC1CCC12CCC(c1ccccc1)CC2 (configuration not stated)	none (no result: RBBP9 inhibitor, ABHD5 PLIN5 PPI)
C[C@H]1C2CC(OC(=O)Nc3ccccc3C(F)(F)F)C(C2)[C@H]2CCCCN21 (some centres not stated)	none (no result: RBBP9 inhibitor, ABHD5 PLIN5 PPI)
CCCCn1c(N)c(N(CC(C)C)C(=O)c2cc3c(s2)CCCCC3)c(=O)[nH]c1=O	UHRF1 binding 57 (no result: RBBP9 inhibitor)
CCOc1ccc(N=Cc2ccccc2O)cc1	none (no result: RBBP9 inhibitor)
COc1ccc(C(CNC(=O)c2ccc(NS(=O)(=O)c3ccc4c(c3)OCCO4)cc2)N(C)C)cc1 (configuration not stated)	UHRF1 binding 21 (no result: RBBP9 inhibitor)
CC(C)C[C@@H]1COc2cc(Br)ccc2S(=O)(=O)N1Cc1cn(Cc2ccccc2)nn1	none (no result: RBBP9 inhibitor, ABHD5 PLIN5 PPI)
COc1cc(NCc2ccccc2O)c2ncccc2c1	none
COCC(=O)N1CC[C@H]2[C@@H]1c1cc(-c3cccc(OC)c3)ccc1N(C)[C@H]2CO	none (no result: RBBP9 inhibitor, ABHD5 PLIN5 PPI)
COc1ccc(NC(=O)c2ccccn2)cc1	none (no result: MBD2 DNA inh, UHRF1 binding, LEDGF integ inh, PRMT1 inh)
COC(=O)[C@]1(CNC(C)=O)CC(=O)N(Cc2ccc(Cl)cc2)[C@@H]1c1ccc(OC)cc1	none (no result: RBBP9 inhibitor, ABHD5 PLIN5 PPI)
CCCCCCn1cc(CN2CC=CS2(=O)=O)nn1	none (no result: RBBP9 inhibitor, ABHD5 PLIN5 PPI)
C=CCCC1CN(Cc2ccc(OC)cc2)S(=O)(=O)c2c(cccc2N2CCCCC2)O1 (configuration not stated)	none (no result: RBBP9 inhibitor, ABHD5 PLIN5 PPI)
CCNC(=S)N/N=C/c1c(Cl)cccc1Cl	none
CCOC(=O)c1c(C)oc2c1c(C=NCc1ccccn1)c(O)c1ccccc12	LEDGF integ inh 17, PRMT1 inh 21
Cc1ccc(C(=O)Sc2cccccc2=O)cc1	PRMT1 inh 45.4 (no result: RBBP9 inhibitor)
O=C(Nc1cccc(NC(=O)c2ccccc2Cl)c1)c1ccc(F)cc1	UHRF1 binding 27 (no result: RBBP9 inhibitor)
COCCNC(=O)C(c1ccc(F)cc1)N(C(=O)CCC(=O)Nc1nccs1)c1ccc(C)cc1 (configuration not stated)	UHRF1 binding 21
COCc1cc(CNC(=O)C2CCC(=O)N(Cc3ccccc3F)C2)[nH]n1 (configuration not stated)	none (no result: RBBP9 inhibitor)
CCOc1cc(/C=C2\C(=O)N(c3ccc(C(N)=O)cc3)N=C2C)ccc1OC(=O)c1cccs1	none (no result: MBD2 DNA inh, UHRF1 binding, LEDGF integ inh, PRMT1 inh)
COc1ccc2c(c1)CN(C)S(=O)(=O)c1ccccc1-2	none (no result: RBBP9 inhibitor)
O=C1/C(=C/Nc2ccc3c(c2)OCO3)CCc2ccccc21	PRMT1 inh 23
COc1c2c(cc3ccc(=O)oc13)CCO2	UHRF1 binding 49.0 (no result: RBBP9 inhibitor)
